Data set [1] is described as follows: Partition coefficient in octanol-phosphate buffer at pH 7.4.
Data set [2] is described as follows: Compound was evaluated for the change in Tm of isolated helical DNA in solution. The format is ADME. The procedure, abridged:
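Thermal denaturation of calf thymus DNA (5.2×10⁻⁵ M, P) with drug at 5.2×10⁻⁶ M in 0.01 M phosphate buffer pH 7, 10⁻⁵ M EDTA, 5% Me2SO. ΔTm = Tm(DNA–drug complex) − Tm(DNA).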

The subject of data set [3] is L1210. The data set is described as follows: Compound was evaluated for the 50% inhibition of the incorporation of [3H]- thymidine in the DNA (inhibition of synthesis in leukemia L1210 cells). Particulars: Mus musculus, read-out: ED50 (the source's name). The format is functional.
Data set [4] deals with L1210. Description: Compound was evaluated for the 50% inhibition of the incorporation of [3H]uridine in the RNA (inhibition of synthesis in leukemia L1210 cells). Conditions: Mus musculus, read-out: ED50 (the source's name).
Data set [5] is described as follows: Percent recovery of compound at pH 2. The format is ADME. The procedure, abridged: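 Drug stocks in CH3CN or EtOH were diluted 1:1 with phosphate buffer (pH 7), citrate buffer (pH 4) or 0.1 N HCl–KCl (pH 2). Solutions were held at 23 °C for 22 h, then aliquots were analysed by reversed-phase C18 HPLC eluted with 0.1 N NaH2PO4–CH3CN. Percent of drug recovered was reported.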

Data set [6] is described as follows: Percent recovery of compound at pH 4. The format is ADME. In short, it runs like this: (§1)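 Drug stock in CH₃CN or EtOH was diluted 1:1 with citrate buffer (pH 4) or phosphate buffer (pH 7) and held at 23 °C for 22 h. Remaining drug was measured by reversed-phase C18 (5 μm) HPLC, eluting with 0.1 N NaH₂PO₄–CH₃CN (70:30 or 66:34, depending on compound). Result is reported as % recovery.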

Data set [7] in a line: Percent recovery of compound at pH 7. The class given is ADME. In short, it runs like this:
as §1

The test system of data set [8] is P388/S. Description: (§2) Compound was evaluated for the growth inhibition of P388/s cells. The class given is functional, cell-based. Particulars: Mus musculus. The procedure, abridged: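 Cultured P388 cells were exposed to drug for 48 h and the IC50 for growth inhibition determined.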
The test system of data set [9] is P388. The data set is described as follows: Compound was evaluated for the antitumor efficacy at optimal dose 3.1 mg/kg against leukemia P388 in mice on day 1,. The format is functional, Mus musculus.
The test system of data set [10] is P388. Description: Compound was evaluated for the antitumor efficacy at optimal dose 8.0 mg/kg against leukemia P388 in mice on day q4d 5, 9, 13.,. The class given is functional, Mus musculus.
For data set [11], the system named is P388. The data set is described as follows: Compound was evaluated for the antitumor efficacy at optimal dose 0.012 mg/kg against leukemia P388 in mice on day 1,. The format is functional, Mus musculus.
The subject of data set [12] is P388/ADR. Description: Compound was evaluated for the growth inhibition of P388/ADR cells. Conditions: Mus musculus. The class given is functional, cell-based. In short, it runs like this: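 P388/ADR, a P388 subline selected for anthracycline resistance, grown in culture and exposed to drug for 48 h. IC50 (μM) was taken for growth inhibition. Resistance index = IC50 in P388/ADR ÷ IC50 in parent P388/S cells.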

Data set [13] concerns P388/S. Described as §2. The format is functional, cell-based. Conditions: Mus musculus. In short, it runs like this:
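Growth inhibition of P388/S cells (the standard screening P388 line) in culture after 48-h drug exposure; IC50 reported in μM.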
The source holds these as a separate data set.

For data set [14], the system named is P388. The data set is described as follows: Compound was evaluated for the antitumor efficacy at optimal dose 7.5 mg/kg against leukemia P388 in mice on day 1,. The format is functional, Mus musculus.

Molecules are shown by their SMILES.

As for `COc1cccc2c1C(=O)c1c(O)c3c(c(O)c1C2=O)C[C@@](O)(C(C)=O)C[C@@H]3OC1CC(NCC(N)=O)C(O)C(C)O1` (stereo not given in full), the logD in [1] came out at 1.65. Also, the “Change in Tm” value in data set [2] is given as 3.5. The EC50 worked out at 7500 nM in data set [3] and 1700 nM in [4].
Consider `COc1cccc2c1C(=O)c1c(O)c3c(c(O)c1C2=O)C[C@@](O)(C(=O)CO)C[C@@H]3OC1CC(NCC#N)C(O)C(C)O1` (stereo not given in full), for which the logD in data set [1] turned out to be 1.2. The “Change in Tm” value in data set [2] amounted to 13.9. The Recovery is on record as 92% in data set [5], 86% in [6] and 82% in data set [7]. Besides, the EC50 in data set [3] is 1200 nM; in data set [4], 290 nM. In data set [8], this molecule gave an IC50 of 28 nM. In addition, the T/C in data set [9] is recorded as 184%; in data set [10], 148%.
In data set [1], `COc1cccc2c1C(=O)c1c(O)c3c(c(O)c1C2=O)C[C@@](O)(C(C)=O)C[C@@H]3OC1CC(N(CC#N)CC(=O)[O-])C(O)C(C)O1.[Na+]` (stereo not given in full) showed a pH-dependent lipophilicity (logD) of 0.03. In addition, in [2], the “Change in Tm” value is recorded as 2.2. The EC50 is 14000 nM in data set [3] and 5300 nM in [4].
On the same counts, the results for `COc1cccc2c1C(=O)c1c(O)c3c(c(O)c1C2=O)C[C@@](O)(C(C)=O)C[C@@H]3OC1CC(NCC(=O)O)C(O)C(C)O1` (stereo not given in full) are 0.43, 2.2, more than 100000 nM and 100000 nM.
Regarding `COc1cccc2c1C(=O)c1c(O)c3c(c(O)c1C2=O)C[C@@](O)(C(C)=O)C[C@@H]3O[C@H]1C[C@H](N)[C@H](O)[C@H](C)O1` [DAUNORUBICIN], in data set [2], the “Change in Tm” value amounted to 10.5. For the same molecule, the EC50 in [3] came to 660 nM; in data set [4] it was 330 nM.
Regarding `COc1cccc2c1C(=O)c1c(O)c3c(c(O)c1C2=O)C[C@@](O)(C(=O)CO)C[C@@H]3OC1CC(N2CCOCC2C#N)C(O)C(C)O1` (stereo not given in full), the “Change in Tm” value in data set [2] is 8.7. For the same molecule, the results for the Recovery in data set [5], in [6] and in data set [7] were 10%, 54% and 74%, respectively. The figures for the EC50 in data set [3] and in data set [4] were 3 nM and 0.53 nM, respectively. Further, the T/C in [11] was found to be 262%. The molecule further returned an IC50 in data set [12] of 0.3 nM.
Turning to `COCC(C#N)NC1CC(O[C@H]2C[C@](O)(C(C)=O)Cc3c(O)c4c(c(O)c32)C(=O)c2c(OC)cccc2C4=O)OC(C)C1O` (stereo not given in full), the logD in [1] worked out at 2.64. Further, the “Change in Tm” value in data set [2] was found to be 9.4. The EC50 in [3] and in data set [4] was 510 nM each time.
Turning to `CCOC(=O)CNC1CC(O[C@H]2C[C@](O)(C(C)=O)Cc3c(O)c4c(c(O)c32)C(=O)c2c(OC)cccc2C4=O)OC(C)C1O` (stereo not given in full), in [2], the “Change in Tm” value was found to be 0. The EC50 in [3] is 13000 nM; in data set [4], 11000 nM.
In data set [1], `COc1cccc2c1C(=O)c1c(O)c3c(c(O)c1C2=O)C[C@@](O)(C(C)=O)C[C@@H]3OC1CC(NCC#N)C(O)C(C)O1` (stereo not given in full) returned a log distribution coefficient (logD) of 2.28. In [2], the “Change in Tm” value is 11.7. Besides, the EC50 in data set [3] turned out to be 1800 nM; in data set [4] it was 820 nM.
Taken in the same sequence, the figures for `CCOC(=O)CCCNC1CC(O[C@H]2C[C@](O)(C(C)=O)Cc3c(O)c4c(c(O)c32)C(=O)c2c(OC)cccc2C4=O)OC(C)C1O` (stereo not given in full) were 2.04, 8.4, 1300 nM and 370 nM.
`COCC(C#N)NC1CC(O[C@H]2C[C@](O)(C(=O)CO)Cc3c(O)c4c(c(O)c32)C(=O)c2c(OC)cccc2C4=O)OC(C)C1O` (stereo not given in full) returned a logD in [1] of 0.92. Also, the “Change in Tm” value in [2] is on record as 12.5. Moreover, the Recovery is 58% in data set [5], 29% in data set [6] and 28% in data set [7]. In addition, the EC50 amounted to 800 nM in data set [3] and 400 nM in data set [4]. Half-maximal inhibition in [8] (IC50) required 37 nM.
On to `COc1cccc2c1C(=O)c1c(O)c3c(c(O)c1C2=O)C[C@@](O)(C(=O)CO)C[C@@H]3O[C@H]1C[C@H](N)[C@H](O)[C@H](C)O1` [DOXORUBICIN], for which the “Change in Tm” value in data set [2] is on record as 12.8. The EC50 worked out at 1600 nM in [3] and 580 nM in data set [4]. The figures for the IC50 in [13] and in [12] were 68 nM and 8200 nM, respectively. Besides, the T/C in data set [14] amounted to 252%; in [10] it was 160%.
On to `CCOC(=O)CN(CC#N)C1CC(O[C@H]2C[C@](O)(C(C)=O)Cc3c(O)c4c(c(O)c32)C(=O)c2c(OC)cccc2C4=O)OC(C)C1O` (stereo not given in full), for which the results for the EC50 in data set [3] and in [4] were 7000 nM and 3500 nM, respectively.

Values taken from ChEMBL document CHEMBL1123251, “N-(cyanomethyl)- and N-(2-methoxy-1-cyanoethyl)anthracyclines and related carboxyl derivatives” (J Med Chem, 1986).
